Laboratory results from publication PMC5760825 (Journal of Pharmaceutical Analysis, 2011).
Like-named read-outs stand apart in the source and are kept apart here.

Tests used:
[1] = assay type: in vivo, human (healthy Chinese volunteers); conditions: for Cmax: plasma
Method in brief: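 Open-label, randomized, parallel-group study. Thirty healthy volunteers (5 men, 5 women per group) took single oral doses of 500, 1000 or 1500 mg glucosamine sulfate, as dispersible tablets, with 250 mL water after an overnight fast. The 500 mg group continued at 500 mg t.i.d. for 7 days, with troughs on days 4–7. Heparinized plasma was taken from 0 to 24 h. Cmax came from the observed curves, other parameters from non-compartmental analysis, and group differences from ANOVA.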

[2] = assay type: in vivo, human (healthy Chinese volunteers); conditions: n=10; for Urine excretion (% of dose): single oral dose 1000 mg, mean±SD
[3] = assay type: in vitro ADME, human; conditions: for Stability, Accuracy (% of nominal conc.): plasma
Method in brief: (§1)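 Glucosamine was spiked into blank human matrix at low and high QC levels: plasma 0.020 and 1.66 μg/mL, urine 2.21 and 42.7 μg/mL, n=2. Freeze-thaw used 24 h at −20 °C, thawing at room temperature and 12 h refreezing, up to three cycles. Short-term storage was 8 h at room temperature and long-term storage up to 60 days at −20 °C. Samples were compared with fresh references and accuracy given as found versus nominal.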

[4] = assay type: in vitro ADME, human; conditions: urine
Method in brief: as §1

[5] = cited from earlier work
[6] = before administration, Chinese volunteers, n=30
[7] = multiple doses 500 mg t.i.d., 7th day, mean±SD, n=10
[8] = single oral dose 500 mg, mean±SD, n=10
[9] = single oral dose 1000 mg, mean±SD, n=10
[10] = single oral dose 1500 mg, mean±SD, n=10
[11] = before administration, Chinese volunteers

accumulation after multiple doses ([1]; 500 mg t.i.d. for 7 consecutive days vs single dose): no significant accumulation effects
dose linearity of absorption (dose-normalized AUC and Cmax) ([1]; 1500 mg vs 500 and 1000 mg dose groups, P<0.05): non-linear absorption at higher doses
time at which peak concentration was reached ([1]; after oral administration, all dose groups): about 2 h
plasma glucosamine baseline levels, mean [1, 6]: 16.7 ± 26.9 ng/mL
plasma glucosamine baseline levels, range [1, 6]: 0 to 120 ng/mL
AUC0–10 [1, 7]: 1.02 ± 0.24 µg·h/mL
AUC0–∞ [1, 7]: 1.02 ± 0.24 µg·h/mL
AUCss [1, 7]: 1.00 ± 0.24 µg·h/mL
Css_av [1, 7]: 0.125 ± 0.031 µg/mL
Css_min [1, 7]: 0.059 ± 0.056 µg/mL
DF [1, 7]: 1.90±0.93%
MRT0–10 [1, 7]: 2.70 ± 0.34 h
Tmax [1, 7]: 1.90 ± 1.10 h
t1/2 [1, 7]: 1.41 ± 0.76 h
Cmax [1, 7]: 0.294 ± 0.076 µg/mL
time at which plasma glucosamine was eliminated to the baseline level ([1]; post-dosing): about 10 h
AUC0–10 [1, 8]: 1.42 ± 0.20 µg·h/mL
AUC0–∞ [1, 8]: 1.43 ± 0.21 µg·h/mL
MRT0–10 [1, 8]: 3.18 ± 0.71 h
Tmax [1, 8]: 2.60 ± 1.39 h
t1/2 [1, 8]: 1.17 ± 0.40 h
AUC0–10 [1, 9]: 3.37 ± 1.02 µg·h/mL
AUC0–∞ [1, 9]: 3.42 ± 1.01 µg·h/mL
MRT0–10 [1, 9]: 3.57 ± 0.24 h
Tmax [1, 9]: 2.70 ± 0.86 h
t1/2 [1, 9]: 1.32 ± 0.35 h
Cmax [1, 9]: 0.795 ± 0.280 µg/mL
AUC0–10 [1, 10]: 4.03 ± 1.28 µg·h/mL
AUC0–∞ [1, 10]: 4.18 ± 1.40 µg·h/mL
MRT0–10 [1, 10]: 3.30 ± 0.61 h
Tmax [1, 10]: 1.90 ± 0.84 h
t1/2 [1, 10]: 1.36 ± 0.94 h
Cmax [1, 10]: 0.925 ± 0.280 µg/mL
urine glucosamine levels (baseline), mean [2, 11]: 4.96 ± 1.74 µg/mL
urine glucosamine levels (baseline), range [2, 11]: 2.79 to 8.07 µg/mL
Urine excretion (% of dose) ([2]; 0–3 h after dosing): 0.434±0.300%
Urine excretion (% of dose) ([2]; 0–6 h after dosing): 1.39±1.45%
Urine excretion (% of dose) ([2]; 0–10 h after dosing): 1.83±1.84%
Urine excretion (% of dose) ([2]; 0–14 h after dosing): 1.90±1.86%
Urine excretion (% of dose) ([2]; 0–24 h after dosing): 1.99±1.86%
Stability, Accuracy (% of nominal conc.) ([3]; 0.020 μg/mL, Freeze-thaw (n=3)): 100.0%
Stability, Accuracy (% of nominal conc.) ([3]; 0.020 μg/mL, Long-term after 60 d (−20 °C)): 90.0%
Stability, Accuracy (% of nominal conc.) ([3]; 1.660 μg/mL, Freeze-thaw (n=3)): 105.2%
Stability, Accuracy (% of nominal conc.) ([3]; 1.660 μg/mL, Long-term after 60 d (−20 °C)): 106.6%
Stability, Accuracy (% of nominal conc.) ([3]; 1.660 μg/mL, Short-term after 8 h (25 °C)): 98.4%
stability in plasma and urine under different storage conditions ([3]; three freeze-thaw cycles, 8 h bench-top, −20 °C up to 2 months, plasma and urine): stable
Stability, Accuracy (% of nominal conc.) ([4]; 2.21 μg/mL, Freeze-thaw (n=3)): 106.6%
Stability, Accuracy (% of nominal conc.) ([4]; 2.21 μg/mL, Long-term after 60 d (−20 °C)): 99.2%
Stability, Accuracy (% of nominal conc.) ([4]; 2.21 μg/mL, Short-term after 8 h (25 °C)): 104.2%
Stability, Accuracy (% of nominal conc.) ([4]; 42.7 μg/mL, Freeze-thaw (n=3)): 105.3%
Stability, Accuracy (% of nominal conc.) ([4]; 42.7 μg/mL, Long-term after 60 d (−20 °C)): 103.7%
Stability, Accuracy (% of nominal conc.) ([4]; 42.7 μg/mL, Short-term after 8 h (25 °C)): 111.2%
Substance: 2-amino-2-deoxy-D-glucose [glucosamine]
plasma glucosamine baseline levels, mean value ([5]; Caucasian volunteers): 45.3 ng/mL
Endogenous level of glucosamine in human plasma ([5]; human plasma): 10 to 200 ng/mL
